NPR1 activator = GC-A (human) enzyme activation | HEK293 GC-A cells, cGMP TR-FRET, EC30 ANP; 0% at EC30 ANP, 100% saturating ANP | activation, % at 10 µM | 370,000 compounds, 0.14% hits | AID 1671463; in the data active = activation above about 40%
MT1-MMP act inh = inhibitors of human MT1-MMP activation. P50281. HT1080 RFP-PRO-GFP cells, GFP/RFP ratio fluorescence, overnight; percent of plate control window, DMSO zero. GFP/RFP ratio change, % at 20 µM. 360,000 compounds, 0.061% hits. AID 651647;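 active = GFP/RFP ratio change of at least 30% with cell ATP level not reduced by more than half and red fluorescence within 50% of control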
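Assay system: RFP-PRO-GFP reporter HT1080 cells; read-out basis: GFP/RFP fluorescence ratio; benchmarks: DMSO wells and RFP-L50D-GFP cells; doses: 20 µM single dose, 1% DMSO; schedule: overnight cell settling, then overnight compound exposure, 37 °C, 5% CO2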
A1 inh = inhibitors of the anti-apoptotic protein A1, read as caspase activation. MEF A1-2A-BIM cells, Caspase-Glo 3/7 luminescence, 3 h; percent of clofoctol response, vehicle zero. caspase activation, % (test concentration not listed). 330,000 compounds, 0.066% hits. AID 2462;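 active = over half of replicate activation scores above 10%, or exactly half above 10 with the replicate mean above 10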
GC-B act = GC-B (human) receptor activation; P20594; HEK293-GC-B cells, CNP EC30, cGMP TR-FRET; 0% at EC30 CNP, 100% saturating CNP; activation, % at 10 µM; 370,000 compounds, 0.11% hits;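 active = activation at 10 µM reaching about 35% in either raw or pattern-adjusted values, limit read from the data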
Target sequence (P20594 whole entry, looked up): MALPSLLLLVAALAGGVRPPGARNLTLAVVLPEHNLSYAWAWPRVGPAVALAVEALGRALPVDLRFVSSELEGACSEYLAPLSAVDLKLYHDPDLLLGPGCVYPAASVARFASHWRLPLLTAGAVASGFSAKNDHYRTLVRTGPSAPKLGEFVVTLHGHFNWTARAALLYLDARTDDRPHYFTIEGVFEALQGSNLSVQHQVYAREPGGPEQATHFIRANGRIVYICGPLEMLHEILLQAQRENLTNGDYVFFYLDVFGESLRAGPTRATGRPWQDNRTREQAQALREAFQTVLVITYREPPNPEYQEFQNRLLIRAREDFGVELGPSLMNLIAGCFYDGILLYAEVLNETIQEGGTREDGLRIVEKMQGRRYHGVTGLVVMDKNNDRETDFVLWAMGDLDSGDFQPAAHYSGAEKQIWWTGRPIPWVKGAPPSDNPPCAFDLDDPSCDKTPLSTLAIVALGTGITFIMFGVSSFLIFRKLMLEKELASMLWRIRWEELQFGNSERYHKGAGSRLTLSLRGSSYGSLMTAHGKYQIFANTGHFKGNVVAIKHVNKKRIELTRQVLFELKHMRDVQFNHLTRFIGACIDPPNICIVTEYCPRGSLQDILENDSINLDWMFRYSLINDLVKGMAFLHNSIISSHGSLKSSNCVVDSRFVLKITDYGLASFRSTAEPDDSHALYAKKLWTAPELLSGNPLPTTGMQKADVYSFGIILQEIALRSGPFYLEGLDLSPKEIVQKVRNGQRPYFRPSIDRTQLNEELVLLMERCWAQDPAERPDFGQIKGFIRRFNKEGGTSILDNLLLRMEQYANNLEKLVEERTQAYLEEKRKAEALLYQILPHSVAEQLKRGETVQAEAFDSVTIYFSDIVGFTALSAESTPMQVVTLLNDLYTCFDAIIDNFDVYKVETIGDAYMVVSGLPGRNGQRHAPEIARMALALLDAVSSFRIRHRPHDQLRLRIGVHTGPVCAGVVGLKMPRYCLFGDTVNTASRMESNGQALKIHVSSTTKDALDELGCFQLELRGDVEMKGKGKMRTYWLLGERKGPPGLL
TbMetRS inhib = blocks T. brucei methionyl-tRNA synthetase activity | purified T. brucei MetRS, ATP depletion, Kinase-Glo luminescence | inhibition, % at 11.9 µM | 360,000 compounds, 0.4% hits;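 active = inhibition above a per-plate cutoff of the control wells' mean inhibition plus 3 SD, cut at about 5.5% in these data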;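 also: 0% = DMSO wells median and 100% = median of wells with control inhibitor compound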
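Material: parasite MetRS enzyme / Replication: singlicate, one well per compound / Signal: luminescence of leftover ATP / Schedule: 2 h aminoacylation at 25 °C after 15 min preincubation / Medium: HEPES-MgCl2-KCl buffer plus DTT, spermine, BSA, pyrophosphatase / Doses: 11.9 µM single point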
SKN-1 inh = inhibitors of C. elegans SKN-1. C. elegans VP596 Pgst-4::GFP/RFP ratio, acrylamide-induced, 24 h. AID 624304. 360,000 compounds, 0.49% hits. inhibition, % at 21.8 µM;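 active = interference check ratio from 0.5 to 1.5 plus GFP to RFP signal ratio inhibition reaching or exceeding a fixed threshold, cut at about 30% in these data, passing the limit was not always enough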
Active calls of the source: *; / = no result given. In the library only some 1.1% were active in any assay of this set; here they are far more common.

SMILES | NPR1 activator | MT1-MMP act inh | A1 inh | GC-B act | TbMetRS inhib | SKN-1 inh
Cc1c(C)n(Cc2ccc(-c3ccccc3C(=O)O)cc2)c2ccc(C(=O)N[C@@H](C)c3ccc([N+](=O)[O-])cc3)cc12 | -13.4 | / | / | 2.7 | / | /
O=C(NCc1ccccc1)C1=C[C@H](c2ccc(Br)cc2)C[C@H](OCCCCO)O1 | -1.8 | -0.5 | -0.4 | -3.3 | 0.1 | 1.8
Cc1ccc(S(=O)(=O)Nc2cc(S(=O)(=O)N3CCOCC3)ccc2NCC2CCCO2)cc1 (stereo not drawn) | 1.5 | -4.2 | -1.7 | 1.9 | -0.2 | -1.5
CCOC(=O)Cc1cc(=O)n2[nH]c(C)c(-c3ccc(OC)cc3)c2n1 | 49.4* | 8.4 | 0.4 | 50.8* | -0.9 | 8.9
CC(C)(C)OC(=O)n1cc(-c2ccccc2)c2c(-c3ccccc3)c(O)ccc21 | 2.9 | / | / | -1.6 | / | /
COc1ccc(CNCC#Cc2ccccc2)c(OC)c1 | -0.1 | / | / | 4.0 | / | /
C=CCN1C(=O)C(=O)N(Cc2nc3ccccc3s2)C1=O | 1.9 | 0.2 | 0.6 | 1.9 | -0.1 | 47.9*
CC(C)COc1ccc(-c2nnc(-c3ccco3)o2)cc1 | -2.7 | 3.8 | -6.0 | -5.0 | -0.5 | 43.2*
CNC(=O)c1sc(-c2ccccc2)nc1C | 7.7 | 2.0 | 1.2 | -7.9 | 1.9 | 11.1
CCCCCCCCSC1=CC(=O)C(OC)=C(OC)C1=O | 45.2* | -20.7 | / | 8.4 | -0.1 | 9.5
COc1cccc(NC(=O)CN2CCc3ccccc3C2)c1 | 0.8 | -1.0 | 0.1 | 4.5 | -1.5 | 35.5*
COc1ccc(-c2cc3ccccc3oc2=O)cc1NC(=S)NC(=O)c1ccc2c(c1)OCCO2 | 0.6 | -14.9 | 25.8* | -1.8 | -0.5 | -6.6
Cc1nn(CCC(=O)NNC(=O)Nc2ccc(Cl)cc2)c(C)c1[N+](=O)[O-] | -5.1 | / | / | -2.8 | / | /
COCCn1c(SCC(=O)Nc2cc(C)on2)nc2c([nH]c3ccccc32)c1=O | 49.9* | -1.4 | / | -2.3 | -0.3 | -11.7
Cn1/c(=N/N=C/c2ccccn2)sc2ccccc21 | -1.4 | 3.0 | / | -4.2 | -0.1 | 42.1*
Cc1ccccc1-n1c(SCC(=O)O)nc2sc3c(c2c1=O)CCCC3 | 2.8 | 3.1 | 2.0 | -3.0 | -0.3 | 35.6*
Cc1nc(-c2ccc(Cl)cc2)sc1C(=O)NNC(=O)C(C)C | 43.1* | 3.3 | -1.1 | 1.9 | 0.2 | 1.0
Clc1nssc1=Nc1ccc(Br)cc1 | 15.2 | 0.9 | / | 18.8 | -0.2 | 94.2*
O=C(Cn1cnc2ccccc21)Nc1cccc(S(=O)(=O)N2CCCC2)c1 | / | 11.4 | 1.6 | / | 35.9* | -4.2
CCc1ccc2nc(N(CCCN(C)C)C(=O)c3ccc(S(=O)(=O)N4CCc5ccccc5C4)cc3)sc2c1 | -2.5 | 3.5 | 23.8* | -0.3 | 0.2 | -1.6
CCn1c(SCC(=O)Nc2cc(C)on2)nc2c([nH]c3ccccc32)c1=O | 58.7* | 0.6 | 0.7 | -1.5 | -0.2 | -2.2
COC(=O)[C@]12C[C@H](CC(=O)NCc3ccc(C)o3)C(=O)N(Cc3cccc4ccccc34)C1=C[C@H](C(C)C)O[C@@H]2C1CC1 | -8.8 | / | / | -3.9 | / | /
CCC(C)(C)C(=O)Nc1ncc(S(=O)(=O)c2ccc([N+](=O)[O-])cc2)s1 | 0.7 | 2.4 | 0.5 | 6.4 | -0.6 | 36.2*
CCOc1ccc(N=Nc2c(=O)[nH]n3c(C)cc(C)nc23)cc1 | -14.3 | 17.7 | -2.6 | -14.4 | -1.5 | 45.0*
CCN(CC)S(=O)(=O)c1ccc(NC(=O)COc2cccc(-n3cnnn3)c2)cc1 | -1.3 | -2.4 | 1.0 | -2.1 | 0.3 | 0.0
SMILES | NPR1 activator | MT1-MMP act inh | A1 inh | GC-B act | TbMetRS inhib | SKN-1 inh
O=C(Nc1nccs1)c1ccc(-c2ccccc2[N+](=O)[O-])o1 | 3.6 | 0.9 | 2.1 | -7.3 | -0.1 | 36.1*
O=C(c1ccccc1)N1CCN(c2nc3ccc([N+](=O)[O-])cc3s2)CC1 | 10.1 | -2.9 | 1.2 | 8.2 | -0.3 | 7.0
CC(=O)Nc1cc(-c2ccccc2Cl)cn2c(-c3ccc(S(C)(=O)=O)cc3)cnc12 | 17.5 | -9.8 | / | 42.7* | -0.2 | -15.3
O=C(CSc1nc(-c2ccco2)cc(C(F)(F)F)n1)NC1CCCCCCC1 | -18.9 | -9.0 | 0.2 | -24.0 | -1.1 | 36.7*
COc1ccc(N2CCN(C(=O)CCCn3c(=O)[nH]c4ccsc4c3=O)CC2)cc1 | -3.7 | 1.5 | 0.5 | 5.5 | 2.1 | -9.9
Cc1cc(-c2csc(NC(=O)c3ccc(=O)n(C)n3)n2)c(C)n1CC1CCCO1 (stereo not drawn) | / | -0.2 | -0.9 | / | 1.2 | 38.6*
Cc1cc(Cl)cc2sc(NC(=O)C3CC3)nc12 | 39.7 | -1.6 | 0.1 | -8.1 | -0.1 | 3.4
O=C(NCCCc1ccccc1)OC1CCC12CCC(c1ccccc1)CC2 (stereo not drawn) | 7.1 | / | / | 3.4 | / | /
O=C(NC1CCN(C(=S)Nc2ccc(Cl)cc2)CC1)c1ccco1 | 0.7 | -0.8 | -0.8 | 0.2 | 0.1 | 47.3*
Cc1cc(NC(=O)CSc2nc3ccccc3c(=O)n2Cc2ccc(F)cc2)no1 | 11.4 | -4.4 | -0.2 | 16.1 | -1.1 | 31.5*
CCC(CC)NC(=O)O[C@H]1CC[C@@]23CCCN2C(=O)CCC[C@H]3[C@H]1C | -0.7 | / | / | -2.2 | / | /
COc1ccc(Cc2c(-c3ccco3)nc3c(C)cc(Br)cn23)c(C)c1 | 3.0 | -5.8 | / | -1.0 | 0.3 | 48.4*
CCOC(=O)Cc1cc(=O)n2[nH]c(C)c(-c3ccc(Cl)cc3)c2n1 | 44.1* | 25.5 | 0.4 | 45.4* | 0.2 | 1.4
O=C(CN1C(=O)CCC1=O)Nc1nc(-c2ccc(Cl)s2)cs1 | 54.0* | 1.5 | 0.1 | 0.8 | -0.5 | -3.6
COC(=O)[C@H]1C[C@@]2(n3ccc4ccccc43)c3ccccc3N(S(=O)(=O)c3ccccc3)[C@H]2N1C(=O)CNC1CCCCC1 | -19.1 | / | / | -14.6 | / | /
Cc1c(NS(=O)(=O)c2cc3c(cc2Br)CCN3C(=O)C2CC2)c(=O)n(-c2ccccc2)n1C | 3.1 | / | / | -4.6 | / | /
O=[N+]([O-])c1cccc2[nH]c(CNc3nc(N4CCOCC4)nc4c3ncn4-c3ccsc3)nc12 | 7.1 | / | / | 3.3 | / | /
Cc1ccc(-c2nc3cccnc3o2)cc1NC(=O)COc1ccc(C(C)(C)C)cc1 | 0.6 | 4.0 | 0.2 | 5.0 | -0.7 | 43.0*
CC1=C2NC(N)=[N+](Cc3ccc4c(c3)OCO4)CC2NOC1 (stereo not drawn) | -0.4 | / | / | 2.4 | / | /
Cc1cccc(C)c1NC(=O)C1CCN(c2ncccn2)CC1 | 2.1 | / | / | 0.9 | / | /
O=C(O)c1cccc(Cn2c(Cl)c(/C=N/NC(=O)c3ccccc3)sc2=O)c1 | 1.4 | 1.2 | -0.1 | -5.8 | 0.4 | -1.1
CCOc1cc(/C=C\[N+](=O)[O-])ccc1OCC(=O)Nc1ccccc1C | / | -29.5 | 30.9* | / | -2.6 | -29.3
O=C(C[C@H]1C[C@H](C(=O)N2CCOCC2)[C@@]2(CCC3CCCC3)c3[nH]c4cc(-c5ccco5)ccc4c3CCN2C1=O)NCc1ccco1 | -6.8 | -24.1 | / | -1.9 | 0.0 | 35.6*

Screening results (PubChem)
